{"source": "ChEMBL document CHEMBL4842318", "about": "“A γ-lactam siderophore antibiotic effective against multidrug-resistant Pseudomonas aeruginosa, Klebsiella pneumoniae, and Acinetobacter spp” (Eur J Med Chem, 2021)", "key": {"[1]": {"assay": "Plasma concentration in SC dosed CD-1 mouse treated four times at 6 hrs interval measured after 8 hrs", "type": "ADME, organism-based", "method_in_brief": "(§1)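 CD-1 mice dosed SC at 50 mg/kg. Plasma sampled at 0.167 to 24 h, three individual mice per time point, reported as mean and SD in ng/mL.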"}, "Acinetobacter baumannii [2]": {"tested_on": "Acinetobacter baumannii", "assay": "Antibacterial activity against carbapenem resistant Acinetobacter baumannii isolate PR-384 assessed as bacterial growth inhibition by microdilution method", "type": "functional", "method_in_brief": "(§2)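 Broth microdilution in Chelex-treated, iron-depleted cation-adjusted Mueller-Hinton broth, following the protocol used for siderophore-containing antibiotics; inoculum lowered to 6 × 10^4 cfu/mL; MIC read as growth inhibition, in μg/mL.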"}, "[3]": {"assay": "Plasma concentration in SC dosed CD-1 mouse treated four times at 6 hrs interval measured after 24 hrs", "type": "ADME, organism-based", "method_in_brief": "as §1"}, "Acinetobacter baumannii [4]": {"tested_on": "Acinetobacter baumannii", "assay": "Antibacterial activity against carbapenem resistant Acinetobacter baumannii isolate PR-482 assessed as inhibition of bacterial growth in presence of 20 ug/ml sulbactam by microdilution method", "type": "functional", "details": "dose 20 µg/ml", "method_in_brief": "(§3)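 Broth microdilution MIC in iron-depleted (Chelex resin-treated) cation-adjusted Mueller-Hinton broth, following the protocol used for siderophore-containing antibiotics. Inoculum was lowered to 6 × 10^4 cfu/mL.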"}, "Acinetobacter baumannii [5]": {"tested_on": "Acinetobacter baumannii", "assay": "Antibacterial activity against carbapenem resistant Acinetobacter baumannii isolate PR-345 assessed as inhibition of bacterial growth in presence of 20 ug/ml sulbactam by microdilution method", "type": "functional", "details": "dose 20 µg/ml"}, "[6]": {"assay": "Plasma concentration in SC dosed CD-1 mouse treated four times at 6 hrs interval measured after 0.167 hrs", "type": "ADME, organism-based", "method_in_brief": "as §1"}, "Acinetobacter baumannii [7]": {"tested_on": "Acinetobacter baumannii", "assay": "Antibacterial activity against carbapenem susceptible Acinetobacter baumannii isolate PR-452 assessed as inhibition of bacterial growth at 1:1 compound to sulbactam concentration by microdilution method", "type": "functional", "method_in_brief": "as §3"}, "Acinetobacter baumannii [8]": {"tested_on": "Acinetobacter baumannii", "assay": "Antibacterial activity against carbapenem resistant Acinetobacter baumannii isolate PR-380 assessed as inhibition of bacterial growth at 1:1 compound to sulbactam concentration by microdilution method", "type": "functional", "method_in_brief": "(§4)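 Iron-depleted (Chelex-treated) cation-adjusted Mueller-Hinton broth microdilution; inoculum 6 × 10^4 cfu/mL. Test agent and sulbactam mixed 1:1 by mass and serially 2-fold diluted together. MIC in μg/mL.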"}, "Acinetobacter baumannii [9]": {"tested_on": "Acinetobacter baumannii", "assay": "Antibacterial activity against carbapenem susceptible Acinetobacter baumannii isolate PR-464 assessed as bacterial growth inhibition by microdilution method", "type": "functional", "method_in_brief": "as §3"}, "Acinetobacter baumannii [10]": {"tested_on": "Acinetobacter baumannii", "assay": "Antibacterial activity against carbapenem resistant Acinetobacter baumannii isolate PR-319 assessed as inhibition of bacterial growth in presence of 20 ug/ml sulbactam by microdilution method", "type": "functional", "details": "dose 20 µg/ml"}, "[11]": {"assay": "Substrate activity at VIM-2 (unknown origin) assessed as ratio of Kcat to Km by measuring hydrolysis by spectrophotometry", "type": "ADME", "method_in_brief": "(§5)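 Substrate hydrolysis (600 μM start) followed at 336 nm (Δε336 = −4362 M−1 cm−1, 0.2 cm cuvette) to completion; velocities over 10 s intervals along progress curve; Km, Vmax from double reciprocal plot, kcat = Vmax/[E].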"}, "Acinetobacter baumannii [12]": {"tested_on": "Acinetobacter baumannii", "assay": "Antibacterial activity against carbapenem susceptible Acinetobacter baumannii isolate PR-464 assessed as inhibition of bacterial growth at 1:1 compound to sulbactam concentration by microdilution method", "type": "functional", "method_in_brief": "(§6)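 Broth microdilution MIC in Chelex-treated, iron-depleted cation-adjusted Mueller-Hinton broth, inoculum 6 × 10^4 cfu/mL. Compound and sulbactam combined 1:1 by mass in a 2-fold dilution series.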"}, "Acinetobacter baumannii [13]": {"tested_on": "Acinetobacter baumannii", "assay": "Antibacterial activity against carbapenem resistant Acinetobacter baumannii isolate PR-384 assessed as inhibition of bacterial growth at 1:1 compound to sulbactam concentration by microdilution method", "type": "functional", "method_in_brief": "as §4"}, "Acinetobacter baumannii [14]": {"tested_on": "Acinetobacter baumannii", "assay": "Antibacterial activity against carbapenem resistant Acinetobacter baumannii isolate PR-380 assessed as inhibition of bacterial growth in presence of 20 ug/ml sulbactam by microdilution method", "type": "functional", "details": "dose 20 µg/ml"}, "Acinetobacter baumannii [15]": {"tested_on": "Acinetobacter baumannii", "assay": "Antibacterial activity against carbapenem resistant Acinetobacter baumannii isolate PR-423 assessed as inhibition of bacterial growth at 1:1 compound to sulbactam concentration by microdilution method", "type": "functional", "method_in_brief": "as §4"}, "[16]": {"assay": "Antibacterial activity against carbapenem susceptible Acinetobacter nosocomialis isolate PR-362 assessed as inhibition of bacterial growth at 1:1 compound to sulbactam concentration by microdilution method", "type": "functional", "method_in_brief": "as §6"}, "Acinetobacter baumannii [17]": {"tested_on": "Acinetobacter baumannii", "assay": "Antibacterial activity against carbapenem resistant Acinetobacter baumannii isolate PR-401 assessed as bacterial growth inhibition by microdilution method", "type": "functional", "method_in_brief": "as §2"}, "Pseudomonas aeruginosa [18]": {"tested_on": "Pseudomonas aeruginosa", "assay": "Antibacterial activity against wild type Pseudomonas aeruginosa isolate PR-636 leucine at 533 residue assessed as inhibition of bacterial growth by microdilution method", "type": "functional", "method_in_brief": "as §3"}, "CYP2C8": {"molecular_target": "T1, CYP2C8 (Homo sapiens, UniProt P10632)", "T1 sequence (P10632 whole entry)": "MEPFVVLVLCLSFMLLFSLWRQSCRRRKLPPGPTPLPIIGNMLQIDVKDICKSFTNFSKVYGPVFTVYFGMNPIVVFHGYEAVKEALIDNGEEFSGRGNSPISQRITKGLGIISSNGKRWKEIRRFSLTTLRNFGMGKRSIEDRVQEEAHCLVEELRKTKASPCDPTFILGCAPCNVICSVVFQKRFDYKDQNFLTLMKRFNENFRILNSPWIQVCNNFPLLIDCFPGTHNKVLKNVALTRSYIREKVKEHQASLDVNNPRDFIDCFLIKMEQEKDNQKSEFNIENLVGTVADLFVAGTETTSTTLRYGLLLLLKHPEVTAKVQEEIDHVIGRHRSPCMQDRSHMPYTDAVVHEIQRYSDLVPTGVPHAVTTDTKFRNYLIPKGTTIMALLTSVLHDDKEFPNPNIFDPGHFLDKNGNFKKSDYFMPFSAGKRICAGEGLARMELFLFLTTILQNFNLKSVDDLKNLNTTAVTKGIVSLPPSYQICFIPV", "assay": "Inhibition of CYP2C8 (unknown origin) at 100 uM", "type": "ADME"}, "Acinetobacter baumannii [19]": {"tested_on": "Acinetobacter baumannii", "assay": "Antibacterial activity against carbapenem resistant Acinetobacter baumannii isolate PR-325 assessed as inhibition of bacterial growth in presence of 20 ug/ml sulbactam by microdilution method", "type": "functional", "details": "dose 20 µg/ml"}, "[20]": {"assay": "Substrate activity at IMP-1 (unknown origin) assessed as ratio of Kcat to Km by measuring hydrolysis by spectrophotometry", "type": "ADME", "method_in_brief": "as §5"}, "Acinetobacter baumannii [21]": {"tested_on": "Acinetobacter baumannii", "assay": "Antibacterial activity against carbapenem resistant Acinetobacter baumannii isolate PR-459 assessed as bacterial growth inhibition by microdilution method", "type": "functional", "method_in_brief": "as §2"}, "Acinetobacter baumannii [22]": {"tested_on": "Acinetobacter baumannii", "assay": "Antibacterial activity against carbapenem resistant Acinetobacter baumannii isolate PR-482 assessed as bacterial growth inhibition by microdilution method", "type": "functional", "method_in_brief": "as §2"}, "[23]": {"assay": "Substrate activity at VIM-2 (unknown origin) assessed as Kcat by measuring hydrolysis by spectrophotometry", "type": "ADME", "method_in_brief": "as §5"}, "Pseudomonas aeruginosa [24]": {"tested_on": "Pseudomonas aeruginosa", "assay": "Antibacterial activity against Pseudomonas aeruginosa isolate PR-627 leucine at 533 residue assessed as inhibition of bacterial growth by microdilution method", "type": "functional", "method_in_brief": "as §2"}, "Acinetobacter baumannii [25]": {"tested_on": "Acinetobacter baumannii", "assay": "Antibacterial activity against carbapenem resistant Acinetobacter baumannii isolate PR-314 assessed as inhibition of bacterial growth in presence of 20 ug/ml sulbactam by microdilution method", "type": "functional", "details": "dose 20 µg/ml"}, "[26]": {"assay": "Antibacterial activity against carbapenem susceptible Acinetobacter nosocomialis isolate PR-491 assessed as bacterial growth inhibition by microdilution method", "type": "functional", "method_in_brief": "as §3"}, "[27]": {"assay": "Permeability in human Caco-2 cells", "type": "ADME, cell-based"}, "Acinetobacter baumannii [28]": {"tested_on": "Acinetobacter baumannii", "assay": "Antibacterial activity against carbapenem resistant Acinetobacter baumannii isolate PR-387 assessed as inhibition of bacterial growth at 1:1 compound to sulbactam concentration by microdilution method", "type": "functional", "method_in_brief": "as §4"}, "Acinetobacter baumannii [29]": {"tested_on": "Acinetobacter baumannii", "assay": "Antibacterial activity against carbapenem resistant Acinetobacter baumannii isolate PR-325 assessed as bacterial growth inhibition by microdilution method", "type": "functional", "method_in_brief": "as §2"}, "Acinetobacter baumannii [30]": {"tested_on": "Acinetobacter baumannii", "assay": "Antibacterial activity against carbapenem resistant Acinetobacter baumannii isolate PR-314 assessed as bacterial growth inhibition by microdilution method", "type": "functional", "method_in_brief": "as §2"}}, "data": [{"smiles": "CC(C)(O/N=C(\\C(=O)N[C@H]1CN2CC(C(=O)NCCN3C(=O)c4cc(O)c(O)cc4C3=O)=C(C(=O)O)N2C1=O)c1nc(N)sc1Cl)C(=O)O", "values": [{"measurement": "concentration at 8 h", "setting": "[1]", "result": 1200, "unit": "ng/mL"}, {"measurement": "MIC", "setting": "Acinetobacter baumannii [2]", "result": "> 16", "unit": "µg/mL"}, {"measurement": "concentration at 24 h", "setting": "[3]", "result": 601, "unit": "ng/mL"}, {"measurement": "MIC", "setting": "Acinetobacter baumannii [4]", "result": "≤ 0.25", "unit": "µg/mL"}, {"measurement": "MIC", "setting": "Acinetobacter baumannii [5]", "result": "≤ 0.25", "unit": "µg/mL"}, {"measurement": "concentration at 0.167 h", "setting": "[6]", "result": 47400, "unit": "ng/mL"}, {"measurement": "MIC", "setting": "Acinetobacter baumannii [7]", "result": "≤ 0.25", "unit": "µg/mL"}, {"measurement": "MIC", "setting": "Acinetobacter baumannii [8]", "result": 16, "unit": "µg/mL"}, {"measurement": "MIC", "setting": "Acinetobacter baumannii [9]", "result": "> 16", "unit": "µg/mL"}, {"measurement": "MIC", "setting": "Acinetobacter baumannii [10]", "result": 0.5, "unit": "µg/mL"}, {"measurement": "Kcat/Km", "setting": "[11]", "result": 12000, "unit": "M⁻¹ s⁻¹"}, {"measurement": "MIC", "setting": "Acinetobacter baumannii [12]", "result": "≤ 0.25", "unit": "µg/mL"}, {"measurement": "MIC", "setting": "Acinetobacter baumannii [13]", "result": 16, "unit": "µg/mL"}, {"measurement": "MIC", "setting": "Acinetobacter baumannii [14]", "result": "≤ 0.25", "unit": "µg/mL"}, {"measurement": "MIC", "setting": "Acinetobacter baumannii [15]", "result": 8, "unit": "µg/mL"}, {"measurement": "MIC", "setting": "[16]", "result": "≤ 0.25", "unit": "µg/mL"}, {"measurement": "MIC", "setting": "Acinetobacter baumannii [17]", "result": "> 16", "unit": "µg/mL"}, {"measurement": "MIC", "setting": "Pseudomonas aeruginosa [18]", "result": "> 16", "unit": "µg/mL"}, {"measurement": "inhibition at 100 µM", "setting": "CYP2C8", "result": 50, "unit": "%"}, {"measurement": "MIC", "setting": "Acinetobacter baumannii [19]", "result": "> 16", "unit": "µg/mL"}, {"measurement": "Kcat/Km", "setting": "[20]", "result": 3000, "unit": "M⁻¹ s⁻¹"}, {"measurement": "MIC", "setting": "Acinetobacter baumannii [21]", "result": 16, "unit": "µg/mL"}, {"measurement": "MIC", "setting": "Acinetobacter baumannii [22]", "result": "> 16", "unit": "µg/mL"}, {"measurement": "Kcat", "setting": "[23]", "result": 54, "unit": "s⁻¹"}, {"measurement": "MIC", "setting": "Pseudomonas aeruginosa [24]", "result": "> 16", "unit": "µg/mL"}, {"measurement": "MIC", "setting": "Acinetobacter baumannii [25]", "result": "≤ 0.25", "unit": "µg/mL"}, {"measurement": "MIC", "setting": "[26]", "result": "> 16", "unit": "µg/mL"}, {"measurement": "permeability", "setting": "[27]", "result": "Impermeable"}, {"measurement": "MIC", "setting": "Acinetobacter baumannii [28]", "result": 16, "unit": "µg/mL"}, {"measurement": "MIC", "setting": "Acinetobacter baumannii [29]", "result": "> 16", "unit": "µg/mL"}, {"measurement": "MIC", "setting": "Acinetobacter baumannii [30]", "result": "> 16", "unit": "µg/mL"}]}]}
